The source made the active and inactive calls. The calls are words filed in the database; no cut-off is given here.
Assays:
[1] = test system: Influenza A virus; experiment: Antiviral activity against Influenza A virus A/WSN/33(H1N1) infected in MDCK cells assessed as s reduction in cytopathic effect after 40 hrs incubation by CellTiter-Glo assay relative to control; type: functional, A/WSN/1933(H1N1)
How it was run: (§1)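 MDCK cells seeded in 96-well plates and grown overnight, then infected with A/WSN/33 (H1N1) at MOI 0.1. Cells were kept in DMEM with 1% FBS, test compound, 2 µg/mL TPCK-trypsin and 1% DMSO final. After 40 h, cell viability was read by CellTiter-Glo luminescence to measure CPE reduction.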

[2] = test system: Influenza A virus; experiment: Antiviral activity against Influenza A virus A/WSN/33(H1N1) infected in MDCK cells assessed as s reduction in cytopathic effect after 40 hrs incubation by CellTiter-Glo assay; type: functional, organism-based; conditions: A/WSN/1933(H1N1); how it was run: as §1
[3] = Cytotoxicity against MDCK cells after 40 hrs incubation by CellTiter-Glo assay; type: cell-based, Canis lupus familiaris; conditions: dog
How it was run: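 Uninfected MDCK cells were grown overnight in 96-well plates in 1% FBS medium. They were exposed to increasing compound concentrations for 40 h, and viability was read by CellTiter-Glo luminescence.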

[4] = Binding affinity to recombinant influenza A virus A hemagglutinin by SPR assay
How it was run: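 SPR used HA immobilized to about 16,000 RU. Compounds were injected as analytes at various concentrations in PBS-P running buffer (10 mM phosphate, 2.7 mM KCl, 137 mM NaCl, 0.05% P20, pH 4.5). Flow was 30 µL/min, with 60 s contact and 60 s dissociation, giving KD.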

[5] = test system: Influenza A virus; experiment: Antiviral activity against Influenza A virus A/WSN/33(H1N1)) infected in MDCK cells assessed as inhibition of virus infection at early stage after 2 hrs post infection by time of addition assay; type: functional, organism-based; conditions: A/WSN/1933(H1N1)
How it was run: (§2)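 Cells were seeded in 6-well plates at 5 × 10^5 per well 24 h before infection and kept at 37 °C, 5% CO2. They were infected with WSN at MOI 1. Compound was present during 0-10, 0-2, 2-5, 5-8 or 8-10 h post infection. Lysates were Western-blotted for viral NP, with GAPDH probed and DMSO as control.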

[6] = test system: Red blood cell; experiment: Inhibition of hemagglutinin in Influenza A virus A/WSN/33(H1N1)) assessed as reduction in virus-induced agglutination of chicken red blood cells pretreated for 1 hr followed by further incubated for 1 hr; type: cell-based; conditions: Influenza A virus (A/WSN/1933(H1N1))
How it was run: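 Haemagglutination inhibition: compound was 3-fold serially diluted in saline and mixed with an equal volume of WSN virus (2 HA units) in V-bottom wells. Freshly prepared chicken RBC (1% v/v in saline) were added and incubated at room temperature. cRBC aggregation was scored visually, with anti-HA antibody as comparator.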

[7] = test system: Influenza A virus; experiment: Antiviral activity against Influenza A virus A/WSN/33(H1N1)) infected in MDCK cells assessed as suppression of viral genome replication after 8 to 10 hrs post infection by time of addition assay; type: functional, organism-based; conditions: A/WSN/1933(H1N1), time 8-10 hrs; how it was run: as §2
[8] = test system: Influenza A virus; experiment: Antiviral activity against Influenza A virus A/WSN/33(H1N1)) infected in MDCK cells assessed as suppression of viral genome translation after 8 to 10 hrs post infection by time of addition assay; type: functional, organism-based; conditions: A/WSN/1933(H1N1), time 8-10 hrs; how it was run: as §2
[9] = test system: Influenza A virus; experiment: Antiviral activity against Influenza A virus A/WSN/33(H1N1)) infected in MDCK cells assessed as suppression of virion assembly and release after 8 to 10 hrs post infection by time of addition assay; type: functional, organism-based; conditions: A/WSN/1933(H1N1), time 8-10 hrs; how it was run: as §2
[10] = test system: Influenza A virus; experiment: Antiviral activity against Influenza A virus A/WSN/33(H1N1)) infected in MDCK cells assessed as inhibition rate at 50 uM by co-treatment assay; type: functional, A/WSN/1933(H1N1); design: scale not given: the % may be the effect or the level left
[11] = test system: Influenza A virus; experiment: Antiviral activity against Influenza A virus A/WSN/33(H1N1)) infected in MDCK cells assessed as inhibition rate by pretreated virus at 50 uM; type: functional, A/WSN/1933(H1N1); design: scale not given: the % may be the effect or the level left

Structure (SMILES) | inhibition (INH) [1] | EC50 [2] | CC50 at 40 h [3] | also measured
C=C(C)[C@@H]1CC[C@]2(C(=O)NCc3cn(C[C@H](O)[C@H]4OC(=O)C(O)=C4O)nn3)CC[C@]3(C)[C@H](CC[C@@H]4[C@@]5(C)CC[C@H](O)C(C)(C)[C@@H]5CC[C@]43C)[C@@H]12 | 93.1% | 41.3 µM | > 200 µM | Kd [4]: 8.04 µM
COC1=C(OC)[C@@H]([C@@H](O)Cn2cc(CNC(=O)[C@]34CCC(C)(C)C[C@H]3C3=CC[C@@H]5[C@@]6(C)CC[C@H](O)C(C)(C)[C@@H]6CC[C@@]5(C)[C@]3(C)CC4)nn2)OC1=O | – | – | 19.6 µM | –
CC1(C)CC[C@]2(C(=O)NCc3cn(C[C@H](O)[C@H]4OC(=O)C(O)=C4O)nn3)[C@H](O)C[C@]3(C)C(=CC[C@@H]4[C@@]5(C)CC[C@H](O)C(C)(C)[C@@H]5CC[C@]43C)[C@@H]2C1 | – | – | 59.3 µM | –
C=C(C)[C@@H]1CC[C@@]2(C(=O)NCc3cn(C[C@H](O)[C@H]4OC(=O)C(OC)=C4OC)nn3)[C@H]1[C@H]1CC[C@@H]3[C@@]4(C)CC[C@H](O)C(C)(C)[C@@H]4CC[C@@]3(C)[C@]1(C)C[C@H]2O | – | – | 43.9 µM | –
CC1(C)CC[C@]2(C(=O)NC[C@H](O)[C@H]3OC(=O)C(O)=C3O)[C@H](O)C[C@]3(C)C(=CC[C@@H]4[C@@]5(C)CC[C@H](O)C(C)(C)[C@@H]5CC[C@]43C)[C@@H]2C1 | – | – | 29.7 µM | –
COC1=C(OC)[C@@H]([C@@H](O)Cn2cc(CNC(=O)[C@]34CC[C@@H](C)[C@H](C)[C@H]3C3=CC[C@@H]5[C@@]6(C)CC[C@H](O)C(C)(C)[C@@H]6CC[C@@]5(C)[C@]3(C)C[C@H]4O)nn2)OC1=O | – | – | 52.5 µM | –
CC1(C)CC[C@]2(C(=O)NC[C@H](O)[C@H]3OC(=O)C(O)=C3O)CC[C@]3(C)C(=CC[C@@H]4[C@@]5(C)CC[C@H](O)C(C)(C)[C@@H]5CC[C@]43C)[C@@H]2C1 | – | – | 41.9 µM | –
C[C@H]1[C@H](C)CC[C@]2(C(=O)NC[C@H](O)[C@H]3OC(=O)C(OCc4ccccc4)=C3OCc3ccccc3)CC[C@]3(C)C(=CC[C@@H]4[C@@]5(C)CC[C@H](O)C(C)(C)[C@@H]5CC[C@]43C)[C@H]12 | 88.1% | 26.4 µM | > 200 µM | –
CC1(C)CC[C@]2(C(=O)NCc3cn(C[C@H](O)[C@H]4OC(=O)C(O)=C4O)nn3)CC[C@]3(C)C(=CC[C@@H]4[C@@]5(C)CC[C@H](O)C(C)(C)[C@@H]5CC[C@]43C)[C@@H]2C1 | – | – | 46.8 µM | –
CCOC(=O)C1=C[C@@H](OC(CC)CC)[C@H](NC(C)=O)[C@@H](N)C1.O=P(O)(O)O [OSELTAMIVIR PHOSPHATE] | 86.5% | 12.5 µM | > 200 µM | –
C[C@H]1[C@H](C)CC[C@]2(C(=O)NCc3cn(C[C@H](O)[C@H]4OC(=O)C(O)=C4O)nn3)[C@H](O)C[C@]3(C)C(=CC[C@@H]4[C@@]5(C)CC[C@H](O)C(C)(C)[C@@H]5CC[C@]43C)[C@H]12 | – | – | 41.1 µM | –
C[C@H]1[C@H](C)CC[C@]2(C(=O)NCc3cn(C[C@H](O)[C@H]4OC(=O)C(OCc5ccccc5)=C4OCc4ccccc4)nn3)CC[C@]3(C)C(=CC[C@@H]4[C@@]5(C)CC[C@H](O)C(C)(C)[C@@H]5CC[C@]43C)[C@H]12 | 90.8% | 25.7 µM | > 200 µM | –
CC1(C)CC[C@]2(C(=O)NC[C@H](O)[C@H]3OC(=O)C(OCc4ccccc4)=C3OCc3ccccc3)[C@H](O)C[C@]3(C)C(=CC[C@@H]4[C@@]5(C)CC[C@H](O)C(C)(C)[C@@H]5CC[C@]43C)[C@@H]2C1 | 71.1% | 30.3 µM | > 200 µM | –
CC(C)[C@@H]1CC[C@]2(C(=O)NC[C@H](O)[C@H]3OC(=O)C(O)=C3O)CC[C@]3(C)[C@H](CC[C@@H]4[C@@]5(C)CC[C@H](O)C(C)(C)[C@@H]5CC[C@]43C)[C@@H]12 | 84.4% | 35.6 µM | > 200 µM | –
C=C(C)[C@@H]1CC[C@]2(C(=O)NC[C@H](O)[C@H]3OC(=O)C(OCc4ccccc4)=C3OCc3ccccc3)CC[C@]3(C)[C@H](CC[C@@H]4[C@@]5(C)CC[C@H](O)C(C)(C)[C@@H]5CC[C@]43C)[C@@H]12 | 89.6% | 23.7 µM | > 200 µM | –
C=C(C)[C@@H]1CC[C@]2(C(=O)NCc3cn(C[C@H](O)[C@H]4OC(=O)C(OCc5ccccc5)=C4OCc4ccccc4)nn3)CC[C@]3(C)[C@H](CC[C@@H]4[C@@]5(C)CC[C@H](O)C(C)(C)[C@@H]5CC[C@]43C)[C@@H]12 | 89.6% | 8.7 µM | > 200 µM | Activity [5]: Active; inhibition [6]: Dose-dependent effect; Kd [4]: 3.76 µM; Activity [7]: Active; Activity [8]: Active; Activity [9]: Active; Activity [10]: 75%; Activity [11]: 87%
COC1=C(OC)[C@@H]([C@@H](O)Cn2cc(CNC(=O)[C@]34CCC(C)(C)C[C@H]3C3=CC[C@@H]5[C@@]6(C)CC[C@H](O)C(C)(C)[C@@H]6CC[C@@]5(C)[C@]3(C)C[C@H]4O)nn2)OC1=O | – | – | 5.6 µM | –
CC1(C)CC[C@]2(C(=O)NCc3cn(C[C@H](O)[C@H]4OC(=O)C(OCc5ccccc5)=C4OCc4ccccc4)nn3)CC[C@]3(C)C(=CC[C@@H]4[C@@]5(C)CC[C@H](O)C(C)(C)[C@@H]5CC[C@]43C)[C@@H]2C1 | 91.3% | 19.2 µM | > 200 µM | –
CC1(C)CC[C@]2(C(=O)NCc3cn(C[C@H](O)[C@H]4OC(=O)C(OCc5ccccc5)=C4OCc4ccccc4)nn3)[C@H](O)C[C@]3(C)C(=CC[C@@H]4[C@@]5(C)CC[C@H](O)C(C)(C)[C@@H]5CC[C@]43C)[C@@H]2C1 | 87% | 56.6 µM | > 200 µM | –
CC1(C)CC[C@]2(C(=O)NC[C@H](O)[C@H]3OC(=O)C(OCc4ccccc4)=C3OCc3ccccc3)CC[C@]3(C)C(=CC[C@@H]4[C@@]5(C)CC[C@H](O)C(C)(C)[C@@H]5CC[C@]43C)[C@@H]2C1 | 81.9% | 25.3 µM | > 200 µM | –

Source: ChEMBL document CHEMBL4715704, “Design, synthesis and biological evaluation of novel L-ascorbic acid-conjugated pentacyclic triterpene derivatives as potential influenza virus entry inhibitors” (Eur J Med Chem, 2016)
